Legend:
Type in all cases: functional, cell-based
[1] = system: A549; test: Cytotoxicity against human A549 cells after 24 hrs by MTT assay; details: A549, 24 h
Procedure, shortened: (§1)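 Cell lines from ATCC were seeded at 3000 cells per well and exposed to a range of compound concentrations 24 h after seeding. Treatment lasted 24 h. MTT was then added and plates were incubated for a further 24 h. Viability was read as absorbance at 570 nm, and IC50 was determined.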

[2] = system: HepG2; test: Cytotoxicity against human HepG2 cells after 24 hrs by MTT assay; details: HepG2, 24 h; procedure, shortened: as §1
[3] = system: LoVo; test: Cytotoxicity against human LoVo cells after 24 hrs by MTT assay; procedure, shortened: as §1
[4] = system: MDA-MB-435; test: Cytotoxicity against human MDA-MB-435 cells after 24 hrs by MTT assay; details: MDA-MB-435, 24 h; procedure, shortened: as §1
[5] = Cytotoxicity against human cells 6T-CEM after 24 hrs by MTT assay; procedure, shortened: as §1

Measured: IC50

O=C1C[C@@H](c2ccccc2)Oc2cc(O)cc(/C=C\c3ccccc3)c21 [COMMUNIN A]
> 5 µg/mL: all assays above

O=C1C[C@@H](c2ccccc2)Oc2cc(O)cc(/C=C/c3ccccc3)c21 [COMMUNIN B]
> 5 µg/mL: all assays above

O=C1C[C@@H]2c3ccccc3O[C@H]3c4ccc(O)cc4-c4c(O)cc(O)c1c4[C@H]23 [OHIOENSIN H]
> 5 µg/mL: all assays above

Source: ChEMBL document CHEMBL1152409, “Constituents of the moss Polytrichum commune” (J Nat Prod, 2009)
